Results published in ChEMBL document CHEMBL1134666, “Design, synthesis, and biological evaluation of novel nucleoside and nucleotide analogues as agents against DNA viruses and/or retroviruses” (J Med Chem, 2001).

Key:
[1] = molecular target: T1, Adenosine deaminase (Bos taurus) (UniProt P56658); assay: Maximum velocity constant against adenosine deaminase
T1 sequence (whole entry): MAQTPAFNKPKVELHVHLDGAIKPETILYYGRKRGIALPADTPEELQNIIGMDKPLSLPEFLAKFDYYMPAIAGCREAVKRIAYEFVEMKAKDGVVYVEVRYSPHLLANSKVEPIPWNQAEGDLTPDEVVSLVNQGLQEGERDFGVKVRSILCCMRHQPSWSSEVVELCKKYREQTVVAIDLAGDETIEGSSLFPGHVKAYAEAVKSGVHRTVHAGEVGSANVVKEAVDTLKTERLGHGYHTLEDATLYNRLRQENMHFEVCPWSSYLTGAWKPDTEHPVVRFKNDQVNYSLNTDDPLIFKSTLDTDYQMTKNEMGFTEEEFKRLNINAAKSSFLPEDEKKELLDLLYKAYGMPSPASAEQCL
How it was run: (§1)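 Calf mucosal adenosine deaminase in buffer solution. Reaction velocity measured as µmol/min per mg enzyme across substrate concentrations.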

[2] = system: Thymidine kinase (Herpes simplex virus 1); assay: Maximum velocity constant of the rate of phosphorylation was determined in the presence of HSV thymidine kinase
Vero = assay: Michaelis rate constant is determined by the Lineweaver and Burk method against Vero cell thymidine kinase; format: functional, cell-based; details: Chlorocebus sabaeus
[3] = Maximum velocity constant of the rate of phosphorylation was determined against PRPP synthetase
How it was run: (§2)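 PRPP synthetase (0.04 unit) in 10.0 mM potassium phosphate pH 8.0 with 5.0 mM MgCl2, 2.5 mM PRPP and substrate. Reaction linear; stopped with MeOH after 4 h. Diphosphate products quantified by anion-exchange HPLC.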

[4] = Michaelis rate constant is determined by the Lineweaver and Burk method against PRPP synthetase; how it was run: as §2
[5] = molecular target: T1, Adenosine deaminase (Bos taurus); assay: Maximum velocity constant of the rate of deamination was determined against adenosine deaminase; how it was run: as §1
[6] = Maximum velocity constant of the rate of phosphorylation was determined against PRPP synthetase
[7] = system: Thymidine kinase (Herpes simplex virus 1); assay: Maximum velocity constant of the rate of phosphorylation was determined against HSV thymidine kinase

**Q.** What does the source list for `Nc1ncnc2c1ncn2COCCO`?
**A.** Relative Vmax [1]: 1.5; Relative Vmax [2]: < 3; Km (Vero): > 3 µM

**Q.** Which results are given for `Nc1ncnc2c1ncn2[C@@H]1O[C@H](COP(=O)(O)O)[C@@H](O)[C@H]1O`?
**A.** Relative Vmax [3]: 14; Km [4]: 240 µM

**Q.** What does the source list for `Nc1ncnc2c1ncn2[C@@H]1O[C@H](CO)[C@@H](O)[C@@H]1O`?
**A.** Relative Vmax [5]: 1; Km (Vero): 2.2 µM

**Q.** For `Nc1ncnc2ncn(COCCO)c12`, which Relative Vmax [5] is on record?
**A.** Its Relative Vmax is 1.5.

**Q.** What about the Km (Vero) of the same molecule?
**A.** The Km was greater than 3 µM.

**Q.** For `Nc1ncnc2ncn(CCOCP(=O)(O)O)c12`, which Relative Vmax [6] is on record?
**A.** The Relative Vmax was 0.013.

**Q.** Which Relative Vmax [7] does the source give for `Nc1nc(O)c2c(ncn2COCCO)n1` here?
**A.** Its Relative Vmax is 28.
